In publication PMC10466730 (Cancer cell, 2023):

What was measured:
CK1α = CK1α (Homo sapiens, UniProt P48729+Q96SW2); assay: Western blot of CK1α in MOLM-13 cells; type: cell-based; details: MOLM-13
Outline: (§1)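 MOLM-13 cells (1 × 10⁶) were treated 24 h with test compound diluted from DMSO stocks. Cells were pelleted, washed with PBS, lysed in Laemmli buffer by vortexing for 10 min, and boiled at 95 °C for 5 min. Lysates were resolved on 4–15% gradient SDS-PAGE, transferred to PVDF and immunoblotted with target-specific antibodies.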

MOLM-13 cells = assay: Viability assay in MOLM-13 cells; type: cell-based, human; details: MOLM-13, 72 h, unlike lenalidomide, Figure 1E
Outline: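 Human AML cell lines were plated at 10,000 cells per well with increasing test compound up to 100 μM for 72 h at 37 °C, 5% CO₂. CellTiter-Glo was added 1:1 for 15 min at room temperature and luminescence was read; MTT was used as an alternative read-out. Percent viability was fitted by non-linear regression to give IC50. Three independent experiments, triplicates.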

IKZF2 = IKZF2 (Homo sapiens, UniProt Q96SW2+Q9UKS7); assay: Western blot of IKZF2 in MOLM-13 cells; type: cell-based; details: MOLM-13, 24 h
Chain of IKZF2 (Q9UKS7 whole entry): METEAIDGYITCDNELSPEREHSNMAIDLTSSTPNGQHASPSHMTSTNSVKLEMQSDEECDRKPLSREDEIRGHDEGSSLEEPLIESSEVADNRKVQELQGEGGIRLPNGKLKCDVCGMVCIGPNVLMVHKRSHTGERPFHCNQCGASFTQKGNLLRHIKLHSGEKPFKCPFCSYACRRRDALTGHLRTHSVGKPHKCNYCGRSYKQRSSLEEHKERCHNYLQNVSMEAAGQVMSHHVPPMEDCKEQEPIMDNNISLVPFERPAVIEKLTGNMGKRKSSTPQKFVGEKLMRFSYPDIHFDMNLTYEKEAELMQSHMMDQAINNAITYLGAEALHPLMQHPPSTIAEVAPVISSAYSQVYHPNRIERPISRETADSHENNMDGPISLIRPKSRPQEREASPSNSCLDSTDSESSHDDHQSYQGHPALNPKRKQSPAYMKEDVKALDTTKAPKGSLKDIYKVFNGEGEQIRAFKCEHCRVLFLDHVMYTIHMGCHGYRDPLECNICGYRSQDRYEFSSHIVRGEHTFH
Chain of IKZF2 (Q96SW2 whole entry): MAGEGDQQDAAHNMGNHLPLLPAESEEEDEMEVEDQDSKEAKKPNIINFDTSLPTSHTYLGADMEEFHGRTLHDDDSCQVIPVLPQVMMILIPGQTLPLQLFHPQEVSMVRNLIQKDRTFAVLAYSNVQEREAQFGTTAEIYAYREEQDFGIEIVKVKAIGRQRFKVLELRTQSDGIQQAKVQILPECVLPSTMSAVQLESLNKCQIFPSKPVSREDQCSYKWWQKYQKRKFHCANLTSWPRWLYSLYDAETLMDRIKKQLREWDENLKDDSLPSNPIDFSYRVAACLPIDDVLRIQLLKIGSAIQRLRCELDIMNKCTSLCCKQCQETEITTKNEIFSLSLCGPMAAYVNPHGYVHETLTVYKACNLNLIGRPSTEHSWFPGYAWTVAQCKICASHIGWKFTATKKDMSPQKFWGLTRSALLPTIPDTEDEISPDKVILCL
Chain of IKZF2 (Q16531 whole entry partner): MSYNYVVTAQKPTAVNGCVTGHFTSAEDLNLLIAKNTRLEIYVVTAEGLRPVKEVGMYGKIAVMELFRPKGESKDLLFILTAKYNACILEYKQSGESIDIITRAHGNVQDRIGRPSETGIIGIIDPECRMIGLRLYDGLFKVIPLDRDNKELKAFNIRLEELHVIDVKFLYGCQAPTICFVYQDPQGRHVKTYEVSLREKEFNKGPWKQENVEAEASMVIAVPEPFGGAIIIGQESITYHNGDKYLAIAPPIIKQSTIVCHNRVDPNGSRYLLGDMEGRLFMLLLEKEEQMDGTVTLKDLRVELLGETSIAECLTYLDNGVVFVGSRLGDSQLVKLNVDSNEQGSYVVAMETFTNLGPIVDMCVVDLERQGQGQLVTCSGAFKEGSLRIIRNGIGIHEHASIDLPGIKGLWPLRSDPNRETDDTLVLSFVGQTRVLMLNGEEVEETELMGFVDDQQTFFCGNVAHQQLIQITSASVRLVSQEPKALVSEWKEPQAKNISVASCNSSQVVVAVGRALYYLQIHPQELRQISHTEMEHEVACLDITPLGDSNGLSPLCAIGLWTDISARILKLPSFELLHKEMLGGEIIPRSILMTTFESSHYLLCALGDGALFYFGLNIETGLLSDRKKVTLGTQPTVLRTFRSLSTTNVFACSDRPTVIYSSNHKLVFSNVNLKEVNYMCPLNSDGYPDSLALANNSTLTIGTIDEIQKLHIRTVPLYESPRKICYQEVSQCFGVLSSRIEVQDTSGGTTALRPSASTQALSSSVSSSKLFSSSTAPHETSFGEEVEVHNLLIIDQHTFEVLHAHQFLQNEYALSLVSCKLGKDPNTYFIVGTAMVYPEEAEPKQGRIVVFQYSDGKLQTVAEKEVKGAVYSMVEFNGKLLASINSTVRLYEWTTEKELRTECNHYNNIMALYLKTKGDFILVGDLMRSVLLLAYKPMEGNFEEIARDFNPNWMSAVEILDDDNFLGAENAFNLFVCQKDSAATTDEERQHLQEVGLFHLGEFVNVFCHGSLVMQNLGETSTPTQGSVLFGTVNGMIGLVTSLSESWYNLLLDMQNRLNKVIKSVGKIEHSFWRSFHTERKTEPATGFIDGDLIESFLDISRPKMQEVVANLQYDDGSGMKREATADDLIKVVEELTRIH
Outline: as §1

Chain of CK1α (P48729 whole entry): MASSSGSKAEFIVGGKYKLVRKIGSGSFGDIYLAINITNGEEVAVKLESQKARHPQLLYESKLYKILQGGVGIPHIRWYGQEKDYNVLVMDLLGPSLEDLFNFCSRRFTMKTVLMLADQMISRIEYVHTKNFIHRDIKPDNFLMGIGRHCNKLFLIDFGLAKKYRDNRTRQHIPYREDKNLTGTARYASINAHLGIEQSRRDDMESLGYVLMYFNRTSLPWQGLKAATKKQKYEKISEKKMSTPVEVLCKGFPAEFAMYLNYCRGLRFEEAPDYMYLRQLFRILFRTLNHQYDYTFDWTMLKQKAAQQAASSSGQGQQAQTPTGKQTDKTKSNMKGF
Chain of CK1α (Q96SW2 whole entry): as the sequence (Q96SW2 whole entry) above
Chain of CK1α (Q16531 whole entry partner): as the sequence (Q16531 whole entry partner) above

Structure (SMILES)	CK1α degradation (Western blot) (CK1α)	cellular growth inhibition (MOLM-13 cells)	IKZF2 degradation (Western blot) (IKZF2)
COc1ccc2cc(CNc3ccc4c(c3)CN(C3CCC(=O)NC3=O)C4=O)ccc2c1 (stereo not drawn) [CH2-DEG-35, 3-(5-(((6-methoxynaphthalen-2-yl)methyl)amino)-1-oxoisoindolin-2-yl)piperidine-2,6-dione]	but not CH2-DEG-35 efficiently degraded		
O=C1CCC(N2Cc3cc(NC(=O)c4ccc5ccccc5c4)ccc3C2=O)C(=O)N1 (stereo not drawn) [DEG-9, N-(2-(2,6-dioxopiperidin-3-yl)-1-oxoisoindolin-5-yl)-2-naphthamide]		inhibited cellular growth	dose-dependent degradation
